Source: ChEMBL document CHEMBL1154198, “Chemical genetics of Plasmodium falciparum” (Nature, 2010)
pEC50: −log10 of the molar value.

Assays:
Trypanosoma brucei = test: ST_JUDE: Cytotoxicity using luciferase to measure ATP as an indicator of the viability of Trypanosoma brucei; type: functional, organism-based
Leishmania major = test: ST_JUDE: Cytotoxicity using Alamar Blue to measure viability of Leishmania major; type: functional, organism-based
Method in brief: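 L. major promastigotes; drug susceptibility read with Alamar Blue.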

Plasmodium falciparum [1] = test: ST_JUDE: Plasmodium falciparum K1 EC50 (uM) as measured by SYBR green dye; type: functional, organism-based
Plasmodium falciparum [2] = test: ST_JUDE: Cytotoxicity against Plasmodium falciparum Dd2; type: functional, organism-based
[3] = ST_JUDE: Cytotoxicity using luciferase to measure ATP as an indicator of the viability of human foreskin fibroblast cells (BJ); type: toxicity, cell-based
Plasmodium falciparum [4] = test: ST_JUDE: Cytotoxicity against Plasmodium falciparum SB-A6; type: functional, organism-based
[5] = ST_JUDE: Cytotoxicity using luciferase to measure ATP as an indicator of the viability of human epithelial hepatocellular carcinoma cells (HepG2); type: toxicity, cell-based
Plasmodium falciparum [6] = test: ST_JUDE: Cytotoxicity against Plasmodium falciparum 3D7; type: functional, organism-based
Method in brief: (§1)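 Asexual P. falciparum grown in human erythrocytes, exposed to compounds for 72 h, and growth read as the DNA quantity in treated versus control cultures. Dose-response run at 12 concentrations from 10 μM to 5 nM.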

Plasmodium falciparum [7] = test: ST_JUDE: Cytotoxicity against Plasmodium falciparum K1; type: functional, organism-based; method in brief: as §1
Plasmodium falciparum [8] = test: ST_JUDE: Cytotoxicity against Plasmodium falciparum W2; type: functional, organism-based
Plasmodium falciparum [9] = test: ST_JUDE: Cytotoxicity against Plasmodium falciparum V1/S; type: functional, organism-based
Toxoplasma gondii = test: ST_JUDE: Growth inhibition of to Toxoplasma gondii, in human U-2OS cells, as measured by luciferase.; type: functional, organism-based; conditions: RH, U2OS
Method in brief: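 T. gondii parasites engineered to express luciferase; drug sensitivity read by luminescence.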

Plasmodium falciparum [10] = test: ST_JUDE: Cytotoxicity against Plasmodium falciparum D10 transfected with yeast DHOD; type: functional, organism-based
Plasmodium falciparum [11] = test: ST_JUDE: Plasmodium falciparum 3D7 EC50 (uM) as measured by SYBR green dye; type: functional, organism-based
[12] = ST_JUDE: Cytotoxicity using luciferase to measure ATP as an indicator of the viability of human Burkitt''s lymphoma lymphoblast cells (Raji); type: toxicity, cell-based
[13] = ST_JUDE: Cytotoxicity using luciferase to measure ATP as an indicator of the viability of human epithelial embryonic kidney cells (HEK293); type: toxicity, cell-based

SMILES | pEC50 (Trypanosoma brucei) | pEC50 (Leishmania major) | pEC50 (Plasmodium falciparum [1]) | pEC50 (Plasmodium falciparum [2]) | pEC50 [3] | pEC50 (Plasmodium falciparum [4]) | pEC50 [5] | pEC50 (Plasmodium falciparum [6]) | pEC50 (Plasmodium falciparum [7]) | pEC50 (Plasmodium falciparum [8]) | pEC50 (Plasmodium falciparum [9]) | pEC50 (Toxoplasma gondii) | pEC50 (Plasmodium falciparum [10]) | pEC50 (Plasmodium falciparum [11]) | pEC50 [12] | pEC50 [13]
COc1ccc(O)c(CN2CCN(c3cc(C)ccc3C)CC2)c1 | < 4.47 | < 4.82 | 6.31 | 6.13 | < 4.45 | 5.89 | < 4.45 | 5.66 | 6.00 | 6.25 | 6.18 | < 4.71 | 5.91 | 5.86 | < 4.45 | < 4.45
CCCCOc1ccc(N(C(C)=O)C2=C(N3CCCCC3)C(=O)c3ccccc3C2=O)cc1 | 5.31 | < 4.91 | 6.31 | 6.42 | < 4.55 | 6.98 | 4.86 | 6.78 | 6.83 | 6.32 | 6.92 | < 4.81 | 7.21 | 6.14 | 5.16 | < 4.55
CCOc1ccc(NC(=O)C2c3ccccc3C(=O)N(CC(C)C)C2c2cccs2)cc1 (centres undefined) | 5.16 | < 4.74 | 6.83 | 6.44 | < 4.37 | 6.45 | < 4.37 | 6.59 | 6.53 | 6.87 | 6.30 | < 4.63 | 6.43 | 6.88 | < 4.37 | < 4.37
CCCCn1c(=N)n(CC(O)c2ccc(Br)cc2)c2ccccc21 (centres undefined) | 5.21 | < 4.73 | 6.41 | 6.06 | < 4.36 | 5.58 | 4.72 | 5.70 | 5.87 | 6.20 | 5.95 | < 4.62 | 5.25 | 5.98 | 4.48 | < 4.36
Cc1cc(Nc2ccc(Br)c(C)c2)n2nc(C)nc2n1 | < 4.44 | < 4.79 | 6.79 | 6.69 | < 4.42 | < 5.01 | < 4.42 | 6.67 | 6.53 | 6.92 | 6.53 | < 4.68 | < 5.01 | 6.78 | < 4.42 | < 4.42
CCCO/C(O)=C1\C(C)=NC2=C(C(=O)CC(c3ccc(OC)cc3)C2)C1c1ccccc1F (centres undefined) | 5.01 | < 4.72 | 6.36 | 6.20 | < 4.35 | 6.62 | < 4.35 | 6.31 | 6.55 | 7.08 | 6.43 | < 4.61 | 6.38 | 6.26 | < 4.35 | < 4.35
CO/C(O)=C1\C(C)=NC2=C(C(=O)CC(c3ccc(OC)c(OC)c3)C2)C1c1ccc(F)cc1 (centres undefined) | 4.60 | < 4.70 | 6.97 | 6.34 | < 4.33 | 6.75 | < 4.33 | 6.63 | 6.57 | 6.68 | 6.39 | < 4.60 | 6.74 | 6.91 | < 4.33 | < 4.33
COc1ccc(C2CC3=NC(C)=C(C(=O)OC(C)C)C(c4ccccc4OC)C3=C(O)C2)cc1OC (centres undefined) | 4.79 | < 4.72 | 6.00 | 6.09 | < 4.35 | 6.44 | < 4.35 | 6.15 | 6.40 | 6.62 | 6.36 | 4.94 | 6.20 | 5.86 | < 4.35 | < 4.35
CCc1ccc(Nc2cc(C)c3ccc(O)cc3n2)cc1 | < 4.38 | < 4.73 | 6.90 | 6.11 | < 4.36 | 6.08 | 4.63 | 6.20 | 6.72 | 6.15 | 6.74 | < 4.62 | 6.23 | 6.14 | 4.51 | < 4.36
CCCCCCCCCC[n+]1ccccc1 | < 4.33 | < 4.68 | 5.82 | 5.94 | < 4.31 | 5.54 | < 4.31 | 5.64 | 5.44 | 6.05 | 5.03 | < 4.57 | 5.41 | 5.88 | 5.03 | < 4.31
COc1ccc(Nc2cc(C)nc(Nc3ccc(NS(=O)(=O)c4ccc(OC)cc4)cc3)n2)cc1 | 5.24 | 6.76 | < 4.82 | 5.91 | < 4.30 | 6.26 | 4.76 | 5.99 | < 4.89 | < 4.89 | < 4.89 | < 4.56 | 5.77 | 6.13 | 4.85 | 4.51
Cc1ccc2c(c1)N(CCO)/C(=C/c1sc3ccccc3[n+]1C)S2 | 5.28 | < 5.15 | 6.79 | 6.71 | < 4.78 | 6.33 | < 4.78 | 6.60 | 6.48 | 6.62 | 6.40 | < 5.04 | 6.47 | 6.37 | 5.75 | < 4.78
CCOc1ccc(/C=C2\Oc3c(ccc(O)c3CN3CCCCC3)C2=O)cc1 | < 4.35 | < 4.70 | 6.33 | 5.67 | < 4.33 | 5.47 | < 4.33 | 5.75 | 6.30 | 5.94 | 5.93 | < 4.59 | 5.73 | 5.89 | < 4.33 | < 4.33
CCOC(=O)C1(Cc2ccc(Cl)cc2)CCN(Cc2ccccc2O)CC1 | 4.91 | < 4.61 | 6.98 | 6.35 | < 4.24 | 6.26 | < 4.24 | 5.70 | 6.71 | 6.26 | 6.49 | < 4.51 | 6.25 | 6.34 | < 4.24 | < 4.24
C=CCN1C=CC=C/C1=C\c1sc2ccccc2[n+]1CC | 5.57 | 7.91 | 5.84 | 6.04 | < 4.67 | 5.80 | < 4.67 | 5.89 | 5.72 | < 5.26 | 5.70 | < 4.93 | 5.53 | 5.64 | 5.55 | < 4.67
CC(C)CN1C(=O)c2ccccc2C(C(=O)Nc2ccc(F)cc2F)C1c1cccs1 (centres undefined) | 5.05 | < 4.73 | 6.40 | 6.09 | < 4.36 | 6.01 | < 4.36 | 6.19 | < 4.95 | 6.13 | 6.03 | < 4.62 | 6.16 | 6.49 | < 4.36 | < 4.36
Cc1ccc(NC(=O)C2c3ccccc3C(=O)N(CC(C)C)C2c2cccs2)cc1C (centres undefined) | 5.20 | < 4.75 | 6.89 | 6.49 | < 4.39 | 6.63 | < 4.39 | 6.68 | 6.74 | 5.42 | 6.46 | < 4.65 | 6.74 | 7.20 | < 4.39 | < 4.39
CCOc1ccc(Nc2cc(C)c3ccc(O)cc3n2)cc1 | 4.66 | < 4.66 | 6.82 | 6.20 | < 4.29 | 6.34 | 4.52 | 6.15 | 6.80 | 6.63 | 6.71 | < 4.55 | 6.30 | 6.32 | 4.46 | < 4.29
CC(C)c1ccc(NC(=O)/C=C/c2ccccc2Cl)cc1 | 4.64 | < 4.76 | 6.03 | 5.79 | < 4.39 | < 4.98 | < 4.39 | < 4.98 | < 4.98 | 6.38 | < 4.98 | < 4.65 | < 4.98 | 5.96 | < 4.39 | < 4.39
